From ChEMBL document CHEMBL4251654, “Structure-based design of human immuno- and constitutive proteasomes inhibitors” (Eur J Med Chem, 2018)
Activity calls are given as the source filed them. The calls are words filed in the database; no cut-off is given here.

Legend:
[1] = molecular target: T1, Proteasome component C5 (Homo sapiens) (UniProt P20618); test: Inhibition of human 20S constitutive proteasome beta-1 at 50 uM using Z-LLE-betaNA as substrate incubated for 15 mins measured for 45 mins by fluorescence assay relative to control
T1 sequence (whole entry): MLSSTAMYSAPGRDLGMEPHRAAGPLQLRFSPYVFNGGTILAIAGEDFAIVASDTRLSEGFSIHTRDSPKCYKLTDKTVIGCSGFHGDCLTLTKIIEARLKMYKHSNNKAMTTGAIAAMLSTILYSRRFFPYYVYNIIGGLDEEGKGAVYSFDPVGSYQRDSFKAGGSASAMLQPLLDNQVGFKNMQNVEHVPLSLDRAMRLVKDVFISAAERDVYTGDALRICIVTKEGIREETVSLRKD
Procedure, shortened: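 Human 20S constitutive proteasome, 0.3 nM, was preincubated 15 min with compound (0.001-50 μM) in pH 8 Tris-HCl 20 mM, 10% glycerol, 0.01% SDS, 2% DMSO. Z-LLE-βNA at 50 μM was added. βNA fluorescence (ex 340/em 404 nm) was monitored 45 min at 37 °C against an untreated control.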

[2] = molecular target: T2, Proteasome subunit beta type-9 (Homo sapiens) (UniProt P28065); test: Inhibition of human 20S immunoproteasome beta-1 at 50 uM using Ac-PAL-AMC as substrate incubated for 15 mins measured for 45 mins by fluorescence assay relative to control
T2 sequence (whole entry): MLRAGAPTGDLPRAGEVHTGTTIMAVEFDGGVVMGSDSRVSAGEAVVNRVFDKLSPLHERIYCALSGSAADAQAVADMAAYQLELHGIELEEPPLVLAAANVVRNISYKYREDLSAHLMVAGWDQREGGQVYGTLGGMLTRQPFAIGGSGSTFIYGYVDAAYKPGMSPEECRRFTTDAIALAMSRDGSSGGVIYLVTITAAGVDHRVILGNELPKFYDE
Procedure, shortened: (§1)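 Human 20S immunoproteasome (0.3 nM) was given 15 min with compound (0.001-50 μM) in pH 8 buffer of 20 mM Tris-HCl, 10% glycerol, 0.01% SDS, 2% DMSO. Ac-PAL-AMC at 50 μM was the substrate. Fluorescence (ex 360/em 460 nm) was followed 45 min at 37 °C relative to control.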

[3] = molecular target: Proteasome Macropain subunit (Homo sapiens) (UniProt P49721); test: Inhibition of human 20S constitutive proteasome beta-2 at 50 uM using BocLRR-AMC as substrate incubated for 15 mins measured for 45 mins by fluorescence assay relative to control
Chain of Proteasome Macropain subunit (Homo sapiens) (P49721 whole entry): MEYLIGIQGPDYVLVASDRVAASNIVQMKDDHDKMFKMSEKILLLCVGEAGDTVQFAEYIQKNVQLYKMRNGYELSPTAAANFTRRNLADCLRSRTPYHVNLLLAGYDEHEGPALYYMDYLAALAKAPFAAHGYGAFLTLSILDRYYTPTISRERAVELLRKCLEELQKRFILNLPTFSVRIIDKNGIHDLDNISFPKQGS
Procedure, shortened: (§2)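 Purified human 20S proteasome (cCP or iCP), 0.3 nM, preincubated 15 min with compound (0.001-50 μM) in pH 8 buffer of 20 mM Tris-HCl, 10% glycerol, 0.005% Triton X-100, 2% DMSO. Then Boc-LRR-AMC at 50 μM was added. AMC fluorescence (ex 360/em 460 nm) was followed 45 min at 37 °C. Activity is relative to an untreated control.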

[4] = molecular target: T3, Proteasome subunit beta type-10 (Homo sapiens) (UniProt P40306); test: Inhibition of human 20S immunoproteasome beta-2 at 50 uM using BocLRR-AMC as substrate incubated for 15 mins measured for 45 mins by fluorescence assay relative to control
T3 sequence (whole entry): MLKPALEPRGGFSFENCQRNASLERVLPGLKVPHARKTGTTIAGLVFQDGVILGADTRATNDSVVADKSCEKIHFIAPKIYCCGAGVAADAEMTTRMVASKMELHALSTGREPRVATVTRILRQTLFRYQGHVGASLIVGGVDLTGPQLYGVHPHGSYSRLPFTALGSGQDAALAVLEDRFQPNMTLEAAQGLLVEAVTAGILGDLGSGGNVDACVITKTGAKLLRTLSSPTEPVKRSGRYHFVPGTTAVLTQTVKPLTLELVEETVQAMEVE

[5] = test system: 20S immunoproteasome β5i (Homo sapiens); test: Inhibition of human 20S immunoproteasome beta-5 at 50 uM
[6] = test system: 20S proteasome β5 (Homo sapiens); test: Inhibition of human 20S constitutive proteasome beta-5 at 50 uM
[7] = test system: 20S immunoproteasome β5i (Homo sapiens); test: Inhibition of human 20S immunoproteasome beta-5
[8] = test system: 20S proteasome β5 (Homo sapiens); test: Inhibition of human 20S constitutive proteasome beta-5
[9] = molecular target: T4, Proteasome Macropain subunit MB1 (Homo sapiens, UniProt P28074); test: Inhibition of human 20S constitutive proteasome beta-5 using Suc-LLVY-AMC as substrate incubated for 15 mins measured for 45 mins by fluorescence assay
T4 sequence (P28074 whole entry): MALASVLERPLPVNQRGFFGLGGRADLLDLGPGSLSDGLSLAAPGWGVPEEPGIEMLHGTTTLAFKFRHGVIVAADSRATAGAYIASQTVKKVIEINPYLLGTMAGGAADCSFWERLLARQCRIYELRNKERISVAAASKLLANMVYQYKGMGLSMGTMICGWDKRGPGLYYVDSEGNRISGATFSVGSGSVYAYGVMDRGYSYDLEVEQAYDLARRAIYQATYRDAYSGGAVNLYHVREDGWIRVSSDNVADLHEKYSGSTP
Procedure, shortened: (§3)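 Human 20S cCP or iCP (0.3 nM) was exposed to compound (0.001-50 μM) for 15 min in pH 8 buffer of 20 mM Tris-HCl, 10% glycerol, 0.01% SDS, 2% DMSO. Suc-LLVY-AMC at 20 μM followed. Fluorescence (ex 360/em 460 nm) was read 45 min at 37 °C versus untreated enzyme.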

[10] = molecular target: T5, Proteasome subunit beta type-8 (Homo sapiens, UniProt P28062); test: Inhibition of human 20S immunoproteasome beta-5 using Suc-LLVY-AMC as substrate incubated for 15 mins measured for 45 mins by fluorescence assay; procedure, shortened: as §3
T5 sequence (P28062 whole entry): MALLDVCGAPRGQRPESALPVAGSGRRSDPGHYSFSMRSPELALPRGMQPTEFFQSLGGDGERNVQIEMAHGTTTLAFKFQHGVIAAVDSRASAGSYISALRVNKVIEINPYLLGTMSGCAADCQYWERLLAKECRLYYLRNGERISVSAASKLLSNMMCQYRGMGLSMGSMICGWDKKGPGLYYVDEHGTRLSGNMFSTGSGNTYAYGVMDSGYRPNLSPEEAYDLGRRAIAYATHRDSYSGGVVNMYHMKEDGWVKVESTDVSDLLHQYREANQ

[11] = molecular target: T6, Proteasome Macropain subunit MB1 (Homo sapiens) (UniProt P28074); test: Inhibition of human 20S constitutive proteasome beta-5 at 50 uM using Suc-LLVY-AMC as substrate incubated for 15 mins measured for 45 mins by fluorescence assay relative to control; procedure, shortened: as §3
T6 sequence (whole entry): T4 sequence (P28074 whole entry)

[12] = molecular target: T7, Proteasome subunit beta type-8 (Homo sapiens) (UniProt P28062); test: Inhibition of human 20S immunoproteasome beta-5 at 50 uM using Suc-LLVY-AMC as substrate incubated for 15 mins measured for 45 mins by fluorescence assay relative to control; procedure, shortened: as §3
T7 sequence (whole entry): T5 sequence (P28062 whole entry)

[13] = molecular target: T8, Proteasome subunit beta type-9 (Homo sapiens, UniProt P28065); test: Inhibition of human 20S immunoproteasome beta-1 using Ac-PAL-AMC as substrate incubated for 15 mins measured for 45 mins by fluorescence assay; procedure, shortened: as §1
T8 sequence (P28065 whole entry): T2 sequence (whole entry)

[14] = molecular target: T3, Proteasome subunit beta type-10 (Homo sapiens); test: Activation of human 20S immunoproteasome beta-2 at 50 uM using BocLRR-AMC as substrate incubated for 15 mins measured for 45 mins by fluorescence assay relative to control; procedure, shortened: as §2
[15] = molecular target: T9, Proteasome subunit beta type-10 (Homo sapiens, UniProt P40306); test: Inhibition of human 20S immunoproteasome beta-2 using BocLRR-AMC as substrate incubated for 15 mins measured for 45 mins by fluorescence assay
T9 sequence (P40306 whole entry): T3 sequence (whole entry)

[16] = test system: Huh-7; test: Cytotoxicity against human HuH7 cells assessed as reduction in cell viability after 48 hrs by Hoechst 33342 staining based HCS assay; assay type: functional; details: Homo sapiens, Huh-7, 48 h; read-out: EC50
Procedure, shortened: (§4)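 Cells were grown at 37 °C, 5% CO2 in medium with 10% FBS, 1% penicillin-streptomycin, 2 mM glutamine: DMEM for HuH7, MDA-MB-231 and fibroblasts, EMEM for Caco2, McCoy's for HCT116, RPMI for PC3 and NCI-H727. 4000 cells/well were seeded and dosed 24 h later at 0.1-25 μM final, from DMSO stocks. After 48 h they were fixed in ethanol/acetic acid and Hoechst-stained nuclei were counted by imaging. Survival is relative to DMSO. EC50 came from dose-response curves.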

[17] = test system: Caco-2; test: Cytotoxicity against human Caco2 cells assessed as reduction in cell viability after 48 hrs by Hoechst 33342 staining based HCS assay; assay type: functional; details: Homo sapiens, Caco-2, 48 h; read-out: EC50; procedure, shortened: as §4
[18] = test system: MDA-MB-231; test: Cytotoxicity against human MDA-MB-231 cells assessed as reduction in cell viability after 48 hrs by Hoechst 33342 staining based HCS assay; assay type: functional; details: Homo sapiens, MDA-MB-231, 48 h; read-out: EC50; procedure, shortened: as §4
[19] = test system: HCT-116; test: Cytotoxicity against human HCT116 cells assessed as reduction in cell viability after 48 hrs by Hoechst 33342 staining based HCS assay; assay type: functional; details: Homo sapiens, HCT-116, 48 h; read-out: EC50; procedure, shortened: as §4
[20] = test system: PC-3; test: Cytotoxicity against human PC3 cells assessed as reduction in cell viability after 48 hrs by Hoechst 33342 staining based HCS assay; assay type: functional; details: Homo sapiens, PC-3, 48 h; read-out: EC50; procedure, shortened: as §4
[21] = test system: NCI-H727; test: Cytotoxicity against human NCI-H727 cells assessed as reduction in cell viability after 48 hrs by Hoechst 33342 staining based HCS assay; assay type: functional; details: Homo sapiens, NCI-H727, 48 h; read-out: EC50; procedure, shortened: as §4
[22] = test system: MCF7; test: Cytotoxicity against human MCF7 cells assessed as reduction in cell viability after 48 hrs by Hoechst 33342 staining based HCS assay; assay type: functional; details: Homo sapiens, MCF7, 48 h; read-out: EC50
[23] = test system: Fibroblast; test: Cytotoxicity against human fibroblasts assessed as reduction in cell viability after 48 hrs by Hoechst 33342 staining based HCS assay; procedure, shortened: as §4

SMILES | inhibition [1] | inhibition [2] [%] | inhibition [3] | inhibition [4] [%] | IC50 [7] [µM] | IC50 [8] [µM] | IC50 [9] [µM] | IC50 [10] [µM] | inhibition [11] [%] | inhibition [12] [%] | IC50 [13] [µM] | fold change (FC) [14] | IC50 [15] [µM] | further results
CNC(=O)[C@H](C[C@@]1(O)C(=O)Nc2ccccc21)NC(=O)[C@H](C)NC(=O)[C@H](Cc1ccc(OCc2ccccc2)cc1)NC(=O)OC(C)(C)C | inactive | 10 | 13% | 19 | – | – | – | – | – | – | – | – | – | inhibition [5]: 8%; inhibition [6]: inactive
C[C@H](NC(=O)[C@H](Cc1ccc(O)cc1)NC(=O)OC(C)(C)C)C(=O)N[C@@H](C[C@]1(O)C(=O)Nc2ccccc21)C(=O)NCc1ccccc1 | inactive | 12 | 19% | 10 | 34 | 32 | – | – | – | – | – | – | – | –
C[C@H](NC(=O)[C@H](Cc1ccc(OCc2ccccc2)cc1)NC(=O)OC(C)(C)C)C(=O)N[C@@H](C[C@]1(O)C(=O)Nc2ccccc21)C(=O)NCc1ccc(-c2ccccc2)cc1 | > 85% | > 85 | inactive | – | – | – | 28.7 | 19.7 | > 85 | > 85 | 13 | 1.5 | – | –
CC(C)(C)OC(=O)NCCCC[C@H](NC(=O)[C@H](Cc1ccc(OCc2ccccc2)cc1)NC(=O)OC(C)(C)C)C(=O)N[C@@H](C[C@]1(O)C(=O)Nc2ccccc21)C(=O)NCc1ccccc1 | 15% | > 85 | inactive | – | – | – | 22 | 25.1 | > 85 | > 85 | 59 | 1.3 | – | –
CNC(=O)[C@H](C[C@]1(O)C(=O)Nc2ccccc21)NC(=O)[C@H](C)NC(=O)[C@H](Cc1ccc(OCc2ccccc2)cc1)NC(=O)OC(C)(C)C | 20% | 13 | 36% | > 85 | – | – | – | – | – | – | – | – | 79 | inhibition [5]: 24%
COc1ccc(C[C@H](NC(=O)[C@H](C)NC(=O)CN2CCOCC2)C(=O)N[C@@H](Cc2ccccc2)C(=O)[C@@]2(C)CO2)cc1 | > 85% | > 85 | > 85% | – | – | – | – | – | > 85 | > 85 | – | – | – | EC50 [16]: 0.39 µM; EC50 [17]: 1.3 µM; EC50 [18]: 0.27 µM; EC50 [19]: 0.11 µM; EC50 [20]: 0.33 µM; EC50 [21]: 0.3 µM; EC50 [22]: 0.26 µM; EC50 [23]: 0.16 µM
CC(C)c1ccc(CNC(=O)[C@H](C[C@]2(O)C(=O)Nc3ccccc32)NC(=O)[C@H](C)NC(=O)[C@H](Cc2ccc(OCc3ccccc3)cc2)NC(=O)OC(C)(C)C)cc1 | 37% | > 85 | inactive | – | – | – | 10 | 17.1 | > 85 | > 85 | – | 1.3 | – | –
C[C@H](NC(=O)[C@H](Cc1ccc(OCc2ccccc2)cc1)NC(=O)OC(C)(C)C)C(=O)N[C@@H](C[C@@]1(O)C(=O)Nc2ccccc21)C(=O)NCc1ccccc1 | > 85% | > 85 | inactive | > 85 | 7.3 | 7 | – | – | – | – | 10.6 | – | 34 | –
C[C@H](NC(=O)[C@@H](N)Cc1ccc(OCc2ccccc2)cc1)C(=O)N[C@@H](C[C@]1(O)C(=O)Nc2ccccc21)C(=O)NCc1ccccc1 | > 85% | > 85 | > 85% | > 85 | 13 | 10.7 | – | – | – | – | 21.5 | – | 27.2 | –
